# Laboratory results from the EternaBench riboswitch data.
# Test system: MS2 coat protein
# Assay: apparent Kd, MS2 coat protein; higher = weaker binding; RNA-MaP array; FMN 200 µM where present
# In short: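 Binding was read on Illumina sequencing-chip clusters where stalled E. coli RNA polymerase had transcribed each design. A titration of SNAP-549-labelled MS2 coat protein began at 0.7 or 1.5 nM and doubled to 3 µM, once without ligand and once with constant ligand, in 100 mM Tris-HCl pH 7.5, 80 mM KCl, 4 mM MgCl2, BSA, DTT, yeast tRNA and Tween-20. The apparent Kd is the median of filtered per-cluster binding-curve fits, based on green signal normalised to red-channel RNA signal and control-cluster median Fmax.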
# [1] = designed as: OFF switch for flavin mononucleotide, no ligand
# [2] = ligand present: flavin mononucleotide, designed as: OFF switch for flavin mononucleotide
# [3] = designed as: ON switch for flavin mononucleotide, no ligand
# [4] = ligand present: flavin mononucleotide, designed as: ON switch for flavin mononucleotide
Sequence,apparent Kd [1] [nM],apparent Kd [2] [nM],apparent Kd [3] [nM],apparent Kd [4] [nM]
AUACAUGAGGAUCACCCAUGUUACUUGGUCUUGAUAUUACGUAGAAGGAUGAUAUUAUUAUUAGCAUAGGAUAUACAAUUUGUA,17,12.8,,
CAUGACGAAGGAUAUACAUGAGGAUCACCCAUGUGGUCAUGGAAUUACGUGUUCUCGCGUAGAAGGUUGUAGAG,11.3,12.8,,
UUUACAUGAGGAUCACCCAUGUCUGUCACCCAUGUGUGCAAUCAGGAUAUGAUAUCAAUAAUAAAUUAGAAGGGAUAACAUGAG,,,73.5,100
AGUCAGAGCAGAGGAUAUAUACAUGAGGAUCACCCAUGUGACUGACUACGCUAGAAAUAGCGUGUAUAGAAGGCUGCUCUGACA,40.2,96.4,,
UAUAUAUAGUAAGGAUAUGUAUUAAUUUUAGAAACAGAAGGUACUGACAUGAGGAUCACCCAUGUUUUAGUGUGGGCAUGUAGA,98.3,147,,
GGUUGGCGAGGAUAUACAUGAGGAUCACCCAUGUGGUCCUAAAAUAAAAUAAACCUUUGUAGAAGGCGCGGGUC,268,428,,
UCCGUGGCAUCUCGCGCAUGUCCACAUGAGGAUCACCCAUGUCAGGAUAUACGGAAUGUCGUUCCGUAGAAGGGACAAGGGCUG,178,69.7,,
UGCUACGGAGGAUAUACAUGAGGAUCACCCAUGUGAGAGAUUUGGCCGAGAGGCCAGUGUAGAAGGCCGUAGCU,68.9,416,,
UGGAUGUGGGUUCCACAUGAGGAUCACCCAUGUACCGAUGAGAGAAGGCACUCUAGUACCUAGAGUGAGGAUAUCUACAUUCAA,4.32,9.75,,
UUAUCUUGUCAAGGAUAUGUUGUAUUGAUCUGAAAACAUGAGGAUCACCCAUGUAUACGGUGGGAACAGAAGGUGAAUGUAGAA,,721,,
UAAUCUCAGAUAGGAUAUAUAGGAUGAUUUAAGACUGAACAUGAGGAUCACCCAUGUGAUUAUCUGUAGAAGGAUCAAUUAGCC,,,476,365
AUGCAGCUACCACAGGAUAUACGUGGAUCGACAUGAGGAUCACCCAUGUAUAUCCUAAUAAUUGCGUAGAAGGGUGGUCAGCUGC,,,1540,103
GCACAUGAGGAUCACCCAUGUGGUCCAGAAGGCCAGAGGAUCUGCUUUUAGCAGGUCCCUCAAAUGGAGGAUAUGGAGGGUUCU,,,261,44.7
GCGUAAUAGGUGUAGCUAGUCGUGCAAGAAGGGUGGUGAACAUGAGGAUCACCCAUGUGGUCAGUACAGGAUAUUGCUAUACGC,,,542,130
AAUAAACAUGAGGAUCACCCAUGUCAGGAUAUCCUAAAUAAAAAAAUAUAAAGAAGAAGGAGAAGGGACUAAAA,111,120,,
AGUAGAUCAGGAUAUACGUGAAAGGUCAAAGUGUCCAAUCUACAUGAGGAUCACCCAUGUAGAAGGGAUCUACA,15.2,14.6,,
AACCUAAAACAGAAGGCCAGCUACAUGAGGAUCACCCAUGUCGAAUCAUGGAGGAUAUGUUGUUAUUUACUCGCAGAUGAGUGC,,,28.1,5.51
UCGGCGCGAGGAUAUGCGGUUGCUUGGUAGGGUCGUGGCGUACAUGAGGAUCACCCAUGUAGAAGGCGCGCCGC,19.6,25.9,,
ACGGCAAUCGAAGGAUAUGGUUACAUGAGGAUCACCCAUGUCUAGGGUCUAAUUAGGUAUAAUUACCAGAAGGUCGAAGGCCUA,93.7,122,,
AUCAGCUCGUCAGGAUAUACGUCACUGCGUUAGCAGUGUGGUAAGAUCACAUGAGGAUCACCCAUGUAGAAGGGACGAGCUGAU,13.8,263,,
AGCUAGUACGAAGGAUAUACAAACAUGAGGAUCACCCAUGUAUACAUGGUUUGAUGAGACUACAUGUAGAAGGUCGUACUAGCA,,,506,796
AUCAGCUCGUCAGGAUAUACAUCACUGCUUCGGCAGUGUGGUAAGAUCACAUGAGGAUCACCCAUGUAGAAGGGACGAGCUGAU,13.9,217,,
AUGUUACAUGAGGAUCACCCAUGUGAGGAUAUGUGUAUCCCUAAAAAAGUGUGGGACCACAGAAGGUACUUGGA,51.5,50.4,,
GGAUAGGACAGAGGAUAUACGGGCUAGAGAUACUAGCAAAAUUUCCUCACAUGAGGAUCACCCAUGUAGAAGGCUGUCCUAUCG,70.1,864,,
UCAUGCAUAGCGAUAUGAUCGAGAGAUCAUGUCGCUAAAUUUAGAAGGACAUGAGGAUCACCCAUGUAGGAUAUGGGAGCAUGU,,,535,63.2
ACACGGUAUGUAGGAUAUGCAUAGCAUUGCUAUGCAGAAGGACAUGAGGAUCACCCAUGUAUGUAUUCCAUACUAAUCCCGUGG,5.77,5.74,,
AAUAGUAAGUAGAAGGUAGUAAGUAUGUUAAUCUUGUUAACAUGAGGAUCACCCAUGUAGACUACUAAGGAUAUACAUCGAUAG,14.3,13.7,,
UCGAAGAAGCAAGGAUAUCAAUAUUAGCAAAAUAUGACAUGAGGAUCACCCAUGUAAAUAUGGAGUGAGAAGGUGCAAUAAUUU,,,274,149

Sequence,apparent Kd [1] [nM],apparent Kd [2] [nM],apparent Kd [3] [nM],apparent Kd [4] [nM]
CAGUACUGAGGAUAUACAUGAGGAUCACCCAUGUGUCCUGGCUAGGAUACUAGCAAAGGUAGAAGGCAGUACUG,16.6,125,,
AGGUAAGACUUAAUUGUGCUGGUGAGAAGGCAAAUGGUUGUGAUUAACAUGAGGAUCACCCAUGUUGAGGAUAUCAUCGGUAUC,,62.9,,
AAUAACAGAGGAUAUACUGUUUUAUGUGUUUGUUAUUUUGAACAUGAGGAUCACCCAUGUAGAAGGCUGAUUAA,41.2,38.2,,
GGCGAAGAGGCUAACAUGAGGAUCACCCAUGUGGACUCAUGGUAGGAUAUGCUGUACAAAGUACAGCAGAAGGGCCGCUGAGCC,,,146,663
UUGUUAUAUGUAGGAUAUGCAUAUUAUUAUUGUGCAGAAGGACAUGAGGAUCACCCAUGUAUAUUAUUAUUAUAUAUUAUAUAU,31.4,46,,
UAUAUGUCAGGAUAUCGAUUGGAAUGGAAUUCGGUUCUGGUUGAGAAGGGACAUGAGGAUCACCCAUGUUUUUC,27.6,84.4,,
UGUCUAUUUGAAGGAUAUCUAAGCAUAAACCGUAGAGAAGGUCAAUUAUACAUGAGGAUCACCCAUGUUGAGAUUGAUGGGUUU,16.9,17.8,,
UCCAAAUCGUAGAAGGGUGACAUGAGGAUCACCCAUGUGCAGCGGCCGUGAACGGCCACGCUGCCACAGGAUAUACGAUGGAGU,,,48.4,74
UGGUCAUGAUCAGGAUAUUAACAUGGGCUACAUUAAGAAGGGAUAGUGAGAUGCGAACGGAGCGACAUGAGGAUCACCCAUGUA,,,39.2,25.5
GUACAGUAGUGAGGAUAUACGAGAUCGAUAGAUCGGCGAUCCAUUAAUACAUGAGGAUCACCCAUGUAGAAGGCACUUCUGUAC,5.84,82.5,,
AAAAAACAUGAGGAUCACCCAUGUUAGGAUAUGCUAUGGAAAAUAAAAAAUAAACAUAGCAGAAGGAACAAAAA,43.4,48.9,,
UAGCUUGAUUCUCGUGUAUACAUGAGGAUCACCCAUGUGACGCAGGAUAUAGGCGUGUUAGUAGCCUAGAAGGGCGAGCAGCGU,153,235,,
AUAGGCCUAGGAUAUACAUGAGGAUCACCCAUGUUAAUACUUCAAUCAAGUUAAUAGUGUAGAAGGAGGAAUAA,27.6,32.4,,
UGCCAGUUAGGAUAUGCACGCGCCGGUGACCUGCUACGGCUACAUGAGGAUCACCCAUGUAGAAGGAACUGGGC,19.6,20.2,,
CAUUCCAGGUAGAAGGGAUUACUACAUGAGGAUCACCCAUGUCGAUUGGUCAGGAUAUGCCUGUCACGACGCGUGAUGCUAAAA,,,382,187
CUGGGUUAGGAGAAGGGCUAGAGUGUGAUAUAUUUGCCCGCGAGCACAUGAGGAUCACCCAUGUAGCAGGAUAUCCAAACCGGU,7.33,19.5,,
UUUUAACAUGAGGAUCACCCAUGUGAGGAUAUCGAAAUUUAUAUUAAUAUUUUUAUUUCGAGAAGGCACAUUUU,144,166,,
UGUCGUAGCAGAGGAUAUUACAUGAGGAUCACCCAUGUAUGAACCAAUAGCUGGAAACAGCAAUGUAAGAAGGCUGCUCCGACA,13.2,158,,
UUGGACGUCGUAGGAUAUGUAGGAUAUUCCUACAUGAGGAUCACCCAUGUUGACAUGGAAGAACGACAGAAGGACGAUGUCCAU,,,130,7.46
UAUUAAUACGAAGGAUAUGGUUACAUGAGGAUCACCCAUGUAUGUAUAUUGAUCUAGUUUUUUAACCAGAAGGUCGUGAGUAAA,30.6,48.6,,
CGAGUUUUUGAGAAGGCAUAUUAUAAUAGUGUCCAUGUUUACAUGAGGAUCACCCAUGUUUAGUAUGAGGAUAUCAGUAUGUCG,8.01,11.1,,
AGCCGCUUAGGAUAUACCUAGAUUCUUCCGCGCUGUACGGUACAUGAGGAUCACCCAUGUAGAAGGAGGUGGCA,23.5,29.7,,
UCAUGAUAUGUAGGAUAUCACAAUAAUUGAUUAAUAUAUGAAUAUAGAAUUUGAGAAGGACAUUUACAUGAGGAUCACCCAUGU,14.8,12.3,,
UCGAUGCGAGGAUAUACUAAGGCAACUACUGCAGCUCAAAAACAUGAGGAUCACCCAUGUAGAAGGCGCAUAUA,16,15.4,,
GGAAAUCAUGUAGGAUAUGCAUGGCGAAGCUACGCAGAAGGACAUGAGGAUCACCCAUGUUAUAGCGUCCGAUAAAGGAUGCAA,117,164,,
UCAAUCAUGUAAGGAUAUGCAGCCGAAACGGCUGCAGAAGGUACUAUAAUUACAUGAGGAUCACCCAUGUUAUAAAAUUUAUAU,,,169,35.2
AAUUGAAACGUAGGAUAUCGCUAUUAAUUAAUUCGAGAAGGACGUACAUGAGGAUCACCCAUGUUUAAUGGUGUAGUUUAGUUG,179,252,,
